Assays:
Format in all cases: functional
[1] = tested on: Rattus norvegicus; test: Antiinflammatory activity against carrageenan-induced edema in Sprague-Dawley rat at 100 mg/kg, po
Procedure, shortened: (§1)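 Rats were dosed orally by gastric intubation with a homogenized suspension in 0.5% carboxymethylcellulose (1 mL/100 g); controls received vehicle alone. After 60 min, 0.1 mL of 1% carrageenan in saline was injected into the plantar surface of the right hind paw. Paw volume was measured by water displacement at injection and 2 h later. Edema was taken as the difference, with % inhibition versus controls (mean ± SD, Student's t-test).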

[2] = tested on: Rattus norvegicus; test: Antiinflammatory activity against carrageenan-induced edema in Sprague-Dawley rat at 200 mg/kg, po; procedure, shortened: as §1
[3] = tested on: Rattus norvegicus; test: Antiinflammatory activity against carrageenan-induced edema in Sprague-Dawley rat at 25 mg/kg, po
Procedure, shortened: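 Oral gavage dosing as a homogenized suspension in 0.5% carboxymethylcellulose (1 mL/100 g); controls got vehicle; indomethacin 6 mg/kg p.o. positive control. After 60 min, 0.1 mL 1% carrageenan in saline injected into the right hind plantar surface. Paw volume read by water displacement to the lateral malleolus at injection and 2 h later; the difference is edema. % inhibition vs controls; Student's t-test.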

[4] = tested on: Rattus norvegicus; test: Antiinflammatory activity against carrageenan-induced edema in Sprague-Dawley rat at 6 mg/kg, po; procedure, shortened: as §1
[5] = tested on: Mus musculus; test: Analgesic activity against acetic acid-induced writhing in mouse at 3.12 mg/kg
[6] = tested on: Rattus norvegicus; test: Antiinflammatory activity against carrageenan-induced edema in Sprague-Dawley rat at 50 mg/kg, po; procedure, shortened: as §1

| Structure (SMILES) | inhibition in vivo at 200 mg/kg [2] [%] | also measured |
| --- | --- | --- |
| CCN(CC)C(=O)c1c(NCC(C)C)c2cccnc2n2c(C(=O)N(CC)CC)nnc12 | 60 | inhibition in vivo at 100 mg/kg [1]: 30% |
| CCNc1c(C(=O)N(CC)CC)c2nnc(C(C)C)n2c2ncccc12 | – | inhibition in vivo at 25 mg/kg [3]: 61% |
| CCOC(=O)C(C)c1nnc2c(C(=O)N(CC)CC)c(NCC(C)C)c3cccnc3n12 (stereo not given) | 12 | – |
| CCc1nnc2c(C(=O)N(CC)CC)c(N(CC)C(=O)c3cccnc3)c3cccnc3n12 | 51 | inhibition in vivo at 100 mg/kg [1]: 31% |
| CCCN(CCC)C(=O)c1nnc2c(C(=O)N(CC)CC)c(NCC(C)C)c3cccnc3n12 | 35 | – |
| CCN(CC)C(=O)c1c(NCC(C)C)c2cccnc2n2c(C(C)C)nnc12 | – | inhibition in vivo at 25 mg/kg [3]: 61% |
| CCOC(=O)c1nnc2c(C(=O)N(CC)CC)c(NCC(C)C)c3cccnc3n12 | 20 | – |
| CCN(CC)C(=O)c1c(NCC(C)C)c2cccnc2n2c(CC(=O)Nc3nccs3)nnc12 | 18 | – |
| CCCCNc1c(C(=O)N(CC)CC)c2nnc(CC(=O)NCC(C)C)n2c2ncccc12 | 0 | – |
| COc1ccc2c(c1)c(CC(=O)O)c(C)n2C(=O)c1ccc(Cl)cc1 [INDOMETHACIN] | – | inhibition in vivo at 6 mg/kg [4]: 92% |
| CCN(CC)C(=O)c1c(N2CCN(C)CC2)c2cccnc2n2c(C(C)C)nnc12 | – | Activity [5]: 85% |
| CCN(CC)C(=O)c1c(Cl)c2cccnc2n2c(C(=O)N(C(C)C)C(C)C)nnc12 | 30 | – |
| CCN(CC)C(=O)c1c(N(CC(C)C)C(C)=O)c2cccnc2n2c(C(C)C)nnc12 | 5 | – |
| CCN(CC)C(=O)c1c(NCC(C)C)c2cccnc2n2c(CC(=O)NCC(C)C)nnc12 | 18 | – |
| CCNc1c(C(=O)N(CC)CC)c2nnc(CC(=O)OCC)n2c2ncccc12 | 0 | – |
| CCOC(=O)Cc1nnc2c(C(=O)N(CC)CC)c(NCC(C)C)c3cccnc3n12 | 65 | inhibition in vivo at 100 mg/kg [1]: 35%; inhibition in vivo at 50 mg/kg [6]: 21% |
